Assay results taken from ChEMBL document CHEMBL4177755, “Combating Drug-Resistant Fungi with Novel Imperfectly Amphipathic Palindromic Peptides” (J Med Chem, 2018).

Experiments:
Escherichia coli [1] = assay: Antibacterial activity against Escherichia coli ATCC 25922 after 18 hrs in presence of FeCl3 by broth dilution method; assay type: functional; conditions: ATCC 25922, 18 h
Candida albicans [2] = assay: Antifungal activity against Candida albicans cgmcc 2.2086 in presence of FeCl3 by broth dilution method; assay type: functional
[3] = Antibacterial activity against Salmonella pullorum ATCC 7913 after 24 hrs; assay type: functional, Salmonella enterica subsp. enterica serovar Pullorum; conditions: Salmonella enterica, ATCC 7913, 24 h
Procedure, shortened: (§1)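 Broth microdilution. Mid-log bacteria in MHB at a final (0.5−1) × 10^5 CFU/mL were mixed with equal volumes of peptide serially diluted in 0.2% BSA. Plates were incubated 24 h at 37 °C and read at A492. MIC is the lowest concentration inhibiting 95% of growth. Each test was repeated at least 3 times.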

Candida albicans [4] = assay: Antifungal activity against Candida albicans cgmcc 2.2086 in presence of ZnCl2 by broth dilution method; assay type: functional
Staphylococcus aureus [5] = assay: Antibacterial activity against Staphylococcus aureus ATCC 29213 after 24 hrs; assay type: functional; conditions: ATCC 29213, 24 h
Procedure, shortened: (§2)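 Modified NCCLS broth microdilution. Mid-log bacteria at (0.5−1) × 10^5 CFU/mL in MHB were mixed 1:1 with peptide serially diluted in 0.2% BSA and incubated 24 h at 37 °C. Absorbance was read at 492 nm; MIC is the lowest concentration inhibiting 95% of growth. At least 3 repeats.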

[6] = system: Staphylococcus epidermidis; assay: Antibacterial activity against Staphylococcus epidermidis ATCC 12228 after 24 hrs; assay type: functional; conditions: ATCC 12228, 24 h; procedure, shortened: as §1
Staphylococcus aureus [7] = assay: Antibacterial activity against methicillin-resistant Staphylococcus aureus ATCC 4330 after 24 hrs; assay type: functional; conditions: ATCC 4330, 24 h; procedure, shortened: as §2
Staphylococcus aureus [8] = assay: Bactericidal activity against Staphylococcus aureus ATCC 29213; assay type: functional; conditions: read-out: MBC99.9
Procedure, shortened: (§3)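 Wells from the 24 h, 37 °C MHB microdilution plates (bacteria at a final (0.5−1) × 10^5 CFU/mL; peptide diluted in 0.2% BSA) were plated on agar and incubated overnight. MBC is the lowest concentration killing >99.9% of cells. Each test was reproduced at least 3 times.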

Candida albicans [9] = assay: Antifungal activity against Candida albicans 14936 after 48 hrs by broth microdilution method; assay type: functional; conditions: Candida albicans, 14936, 48 h
Procedure, shortened: (§4)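 Modified CLSI M27-A2 broth microdilution. Yeast at (0.5−1) × 10^3 CFU/mL in MOPS-buffered RPMI 1640 was mixed 1:1 with peptide serially diluted in 0.2% BSA and incubated 48 h at 28 °C. Absorbance was read at 492 nm; MIC is the lowest concentration inhibiting 95% of growth. Triplicate, three biological replicates.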

Candida parapsilosis = assay: Fungicidal activity against Candida parapsilosis cgmcc 2.3989 after 96 hrs; assay type: functional; conditions: Lodderomyces parapsilosis, cgmcc 2.3989, 96 h; read-out: MFC99.9
Procedure, shortened: (§5)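 Wells from the 48 h, 28 °C RPMI 1640/MOPS microdilution plates were plated on YM agar and incubated a further 48 h at 28 °C. MFC is the lowest concentration killing at least 99.9% of cells. Run in triplicate with three biological replicates.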

[10] = system: Staphylococcus epidermidis; assay: Bactericidal activity against Staphylococcus epidermidis ATCC 12228; assay type: functional; conditions: read-out: MBC99.9; procedure, shortened: as §3
Escherichia coli [11] = assay: Bactericidal activity against Escherichia coli ATCC 25922; assay type: functional; conditions: read-out: MBC99.9; procedure, shortened: as §3
Candida tropicalis = assay: Antifungal activity against Candida tropicalis cgmcc 2.1975 after 48 hrs by broth microdilution method; assay type: functional; conditions: cgmcc 2.1975, 48 h
Procedure, shortened: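 Modified CLSI M27-A2 broth microdilution. Yeast were suspended in MOPS-buffered RPMI 1640 at a final (0.5−1) × 10^3 CFU/mL and mixed 1:1 with peptide serially diluted in 0.2% BSA. Plates were incubated 48 h at 28 °C and read at A492. MIC is the lowest concentration giving 95% inhibition. Run in triplicate with three biological replicates.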

Staphylococcus aureus [12] = assay: Bactericidal activity against Staphylococcus aureus ATCC 25923; assay type: functional; conditions: read-out: MBC99.9; procedure, shortened: as §3
Escherichia coli [13] = assay: Antibacterial activity against Escherichia coli ATCC 25922 after 24 hrs; assay type: functional; conditions: ATCC 25922, 24 h; procedure, shortened: as §1
Escherichia coli [14] = assay: Antibacterial activity against Escherichia coli ATCC 25922 after 18 hrs in presence of ZnCl2 by broth dilution method; assay type: functional; conditions: ATCC 25922, 18 h
Candida albicans [15] = assay: Fungicidal activity against fluconazole-resistant Candida albicans 56452 after 96 hrs; assay type: functional; conditions: Candida albicans, 56452, 96 h; read-out: MFC99.9
Procedure, shortened: (§6)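 After the 48 h, 28 °C broth microdilution in MOPS-buffered RPMI 1640 (inoculum (0.5−1) × 10^3 CFU/mL), 50 μL from each well was plated on YM agar for a further 48 h at 28 °C. MFC is the lowest concentration killing at least 99.9% of cells. Triplicate, three biological replicates.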

Candida albicans [16] = assay: Fungicidal activity against Candida albicans 14936 after 96 hrs; assay type: functional; conditions: Candida albicans, 14936, 96 h; read-out: MFC99.9; procedure, shortened: as §6
Candida albicans [17] = assay: Antifungal activity against fluconazole-resistant Candida albicans 56214 after 48 hrs by broth microdilution method; assay type: functional; conditions: Candida albicans, 56214, 48 h; procedure, shortened: as §4
Staphylococcus aureus [18] = assay: Bactericidal activity against methicillin-resistant Staphylococcus aureus ATCC 4330; assay type: functional; conditions: read-out: MBC99.9
Procedure, shortened: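 Bacteria at (0.5−1) × 10^5 CFU/mL in MHB were exposed to serially diluted peptide (0.2% BSA) for 24 h at 37 °C, then 50 μL aliquots were plated on agar overnight. MBC is the lowest concentration killing >99.9% of cells. At least 3 repeats.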

Candida albicans [19] = assay: Antifungal activity against Candida albicans cgmcc 2.2086 after 48 hrs by broth microdilution method; assay type: functional; conditions: cgmcc 2.2086, 48 h; procedure, shortened: as §4
Salmonella typhimurium = assay: Bactericidal activity against Salmonella typhimurium ATCC 14028; assay type: functional, Salmonella enterica subsp. enterica serovar Typhimurium; conditions: Salmonella enterica, read-out: MBC99.9; procedure, shortened: as §3
Candida albicans [20] = assay: Antifungal activity against Candida albicans cgmcc 2.2086 in presence of KCl by broth dilution method; assay type: functional
Escherichia coli [21] = assay: Antibacterial activity against Escherichia coli ATCC 25922 after 18 hrs in presence of NH4Cl by broth dilution method; assay type: functional; conditions: ATCC 25922, 18 h
Candida albicans [22] = assay: Fungicidal activity against Candida albicans SP3903 after 96 hrs; assay type: functional; conditions: SP3903, 96 h, read-out: MFC99.9; procedure, shortened: as §6
Candida albicans [23] = assay: Fungicidal activity against Candida albicans SP3902 after 96 hrs; assay type: functional; conditions: SP3902, 96 h, read-out: MFC99.9; procedure, shortened: as §6
Pichia kudriavzevii = assay: Fungicidal activity against Candida krusei cgmcc 2.1857 after 96 hrs; assay type: functional; conditions: cgmcc 2.1857, 96 h, read-out: MFC99.9; procedure, shortened: as §5
Candida albicans [24] = assay: Fungicidal activity against Candida albicans 58288 after 96 hrs; assay type: functional; conditions: Candida albicans, 58288, 96 h; read-out: MFC99.9; procedure, shortened: as §6
Candida albicans [25] = assay: Antifungal activity against Candida albicans cgmcc 2.2086 in presence of MgCl2 by broth dilution method; assay type: functional
Escherichia coli [26] = assay: Antibacterial activity against Escherichia coli ATCC 25922 after 18 hrs in presence of NaCl by broth dilution method; assay type: functional; conditions: ATCC 25922, 18 h
Escherichia coli [27] = assay: Bactericidal activity against Escherichia coli 1005; assay type: functional; conditions: read-out: MBC99.9; procedure, shortened: as §3
Candida albicans [28] = assay: Antifungal activity against Candida albicans cgmcc 2.2086 in presence of CaCl2 by broth dilution method; assay type: functional
Candida albicans [29] = assay: Antifungal activity against Candida albicans isolated from alveolar fluid after 48 hrs by broth microdilution method; assay type: functional; procedure, shortened: as §4
Candida albicans [30] = assay: Antifungal activity against Candida albicans cgmcc 2.2086 in presence of NH4Cl by broth dilution method; assay type: functional

Substance | MIC (Escherichia coli [1]) | MIC (Candida albicans [2]) | MIC95 [3] | MIC (Candida albicans [4]) | MIC95 (Staphylococcus aureus [5]) | MIC95 [6] | MIC95 (Staphylococcus aureus [7]) | MBC (Staphylococcus aureus [8]) | MIC95 (Candida albicans [9]) | MFC (Candida parapsilosis) | MBC [10] | MBC (Escherichia coli [11]) | MIC95 (Candida tropicalis) | MBC (Staphylococcus aureus [12]) | MIC95 (Escherichia coli [13]) | MIC (Escherichia coli [14]) | MFC (Candida albicans [15]) | MFC (Candida albicans [16]) | MIC95 (Candida albicans [17]) | MBC (Staphylococcus aureus [18]) | further results
H-RWWRRWRRWWR-NH2 | 16 µM | 4 µM | 4 µM | 4 µM | 4 µM | 4 µM | 4 µM | 8 µM | 4 µM | 32 µM | 8 µM | 16 µM | 2 µM | 16 µM | 16 µM | 16 µM | 8 µM | 4 µM | 4 µM | 8 µM | MIC95 (Candida albicans [19]): 4 µM; MBC (Salmonella typhimurium): 32 µM; MIC (Candida albicans [20]): 8 µM; MIC (Escherichia coli [21]): 16 µM; MFC (Candida albicans [22]): 2 µM; MFC (Candida albicans [23]): 4 µM; MFC (Pichia kudriavzevii): 4 µM; MFC (Candida albicans [24]): 8 µM; MIC (Candida albicans [25]): 8 µM; MIC (Escherichia coli [26]): 16 µM; MBC (Escherichia coli [27]): 8 µM; MIC (Candida albicans [28]): 8 µM; MIC95 (Candida albicans [29]): 4 µM; MIC (Candida albicans [30]): 4 µM
H-WWRRWRRWW-NH2 | 4 µM | 8 µM | 8 µM | 8 µM | 4 µM | 4 µM | 4 µM | 16 µM | 8 µM | 64 µM | 8 µM | 32 µM | 4 µM | 8 µM | 8 µM | 16 µM | 8 µM | 8 µM | 4 µM | 4 µM | MIC95 (Candida albicans [19]): 8 µM; MBC (Salmonella typhimurium): 16 µM; MIC (Candida albicans [20]): 16 µM; MIC (Escherichia coli [21]): 8 µM; MFC (Candida albicans [22]): 4 µM; MFC (Candida albicans [23]): 8 µM; MFC (Pichia kudriavzevii): 4 µM; MFC (Candida albicans [24]): 8 µM; MIC (Candida albicans [25]): 8 µM; MIC (Escherichia coli [26]): 8 µM; MBC (Escherichia coli [27]): 8 µM; MIC (Candida albicans [28]): 16 µM; MIC95 (Candida albicans [29]): 8 µM; MIC (Candida albicans [30]): 8 µM
